# Screening data deposited in PubChem by several laboratories.
# Most compounds without a hit are left out; they make up all but 2.8% or so of the library.
# PGE2 EP2 inh = inhibitors of human EP2 prostaglandin E2 receptor; C6 glioma cells expressing human EP2, cAMP TR-FRET; cells stimulated with saturating PGE2; inhibition, % at 25 µM; actives 0.52% (n = 260,000); AID 1422;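 active = percent inhibition above 40 after rounding to a whole number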;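 also: rat C6 glioma host cells with rolipram phosphodiesterase inhibitor present; the protocol text gives 20 µM as final concentration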
# NPY-Y2 antag = NPY-Y2 (human) receptor antagonism; P49146; NPY-Y2 expressing cells, antagonist mode; inhibition, % at 2.7 µM; actives 0.99% (n = 140,000); in the data active = inhibition above about 17%
# Target sequence (P49146 whole entry, looked up): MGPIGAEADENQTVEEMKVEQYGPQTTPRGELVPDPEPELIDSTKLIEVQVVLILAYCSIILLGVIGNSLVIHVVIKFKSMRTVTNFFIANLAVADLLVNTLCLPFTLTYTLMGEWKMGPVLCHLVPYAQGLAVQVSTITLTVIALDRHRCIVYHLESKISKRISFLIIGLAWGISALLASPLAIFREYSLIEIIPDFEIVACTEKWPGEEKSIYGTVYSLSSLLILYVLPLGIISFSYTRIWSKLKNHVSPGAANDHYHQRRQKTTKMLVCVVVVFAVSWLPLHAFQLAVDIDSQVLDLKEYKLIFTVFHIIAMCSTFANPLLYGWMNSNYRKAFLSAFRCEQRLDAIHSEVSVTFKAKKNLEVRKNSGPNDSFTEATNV
# EP2 mod = modulates human prostaglandin E2 receptor EP2 signaling; P43116; EP2-expressing cells, cAMP HTRF FRET, PGE2 co-stimulation; induction, % at 25 µM; actives 0.83% (n = 260,000);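 active = compounds whose cAMP rise, as percent of the full-agonist control response, exceeds 60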;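 also: rat C6 glioma line stably carrying human EP2 under a CMV promoter; the protocol text gives 20 µM as final concentration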
# NPY2 pot ag = potentiators or agonists of human neuropeptide Y receptor Y2; cells expressing NPY-Y2, potentiator/agonist read-out; actives 0.45% (n = 220,000); AID 1359; activation, % at 3.6 µM; in the data active = activation above about 27%;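 also: cells stimulated with NPY near EC25 plus isoproterenol at EC100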
# NPY-Y1 antag = blocks the human neuropeptide Y Y1 receptor; HEK293-CNG Y1 cells, membrane potential fluorescence; NPY at EC95, then isoproterenol; inhibition, % at 3.6 µM; actives 1% (n = 200,000);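 active = inhibition above the campaign mean inhibition of all tested compounds plus 3 SD, cut at about 20% in these data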
#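 Material: HEK293 Y1/CNG channel cell line; also added: NPY (25 nM), isoproterenol (1 µM), Ro 20-1724 (25 µM); doses: one concentration, 3.6 µM, in 0.4% DMSO; schedule: compound incubation 1 h at room temperature, readout 45 min post-stimulation; technique: membrane potential fluorescence; measure: fluorescence ratio normalized to % inhibition between controls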
# NPY1 pot ag = potentiators or agonists of human neuropeptide Y receptor Y1; P25929; NPY-Y1 expressing cells, potentiator/agonist activation; activation, % at 3.6 µM; actives 0.37% (n = 220,000); AID 1304; in the data active = activation above about 33%, passing the limit was not always enough;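 also: cells stimulated with NPY at EC10 then isoproterenol at EC100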
# EP2 confirm = human EP2 receptor cAMP induction, negative in counter-screens. shares compounds with EP2 mod. C6 glioma EP2 cells, cAMP HTRF induction; plus low (about EC15) PGE2 agonist. calls only at 20 µM (by protocol). actives 47% (n = 1,300). AID 1080;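 active = cAMP induction above 50% in the main assay while under 30% in all four parallel counter assays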;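 also: rat C6 glioma cells stably expressing human EP2 receptor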
# A number is an active result; - = inactive; . = no result shown; + = active, no number.
SMILES,PGE2 EP2 inh,NPY-Y2 antag,EP2 mod,NPY2 pot ag,NPY-Y1 antag,NPY1 pot ag,EP2 confirm
N#C/C(=C\c1ccncc1)c1nc2ccccc2o1,-,.,-,-,.,-,.
Cc1ccc(OCc2n[nH]c(=S)n2Cc2ccccc2)cc1,-,.,62,-,-,-,-
CCc1cccc2c(SCC(=O)N3CCOCC3)nc(-c3ccc(F)cc3)nc12,-,.,-,.,.,.,.
Cc1ccccc1NC(=S)N(Cc1ccco1)C(C)c1cccs1 (configuration not stated),-,.,-,-,-,-,-
COc1cc(C)c(CN2CCn3c(CO)nnc3C2)cc1OC,-,.,-,.,.,.,.
COc1cccc(Cn2c3cc(C)sc3c3cnn(C)c(=O)c32)c1,.,.,-,.,.,.,.
Nc1ccc(NC(=O)c2ccccn2)cc1,-,.,-,.,.,.,.
Cc1cc(C)c2cc(CN(Cc3ccco3)S(=O)(=O)c3ccc(F)cc3)c(=O)[nH]c2c1,-,.,-,.,.,.,.
COc1ccc(Br)cc1CSC(=N)N,-,.,-,-,-,-,.
Cn1c(=O)oc2cc(S(=O)(=O)NCC(c3ccc(F)cc3)N3CCCC3)ccc21 (configuration not stated),-,.,-,.,.,.,.
Cc1cc(Br)c2nc3c(c(C(=O)O)c2c1)CCCCC3,-,-,77,-,-,-,-
CC(Sc1nc2ccccc2n1C)C(=O)NC(c1ccccc1)c1ccccc1 (configuration not stated),-,-,72,-,-,-,+
CCOC(=O)COc1cc(Br)c(/C=N/Nc2ccccc2)cc1OC,.,-,68,-,-,-,-
Cn1c(=O)c2c(ncn2CC(=O)Nc2cc(C(F)(F)F)ccc2Cl)n(C)c1=O,-,.,-,.,.,.,.
COc1ccc(/C=C2/C(C)=C(C#N)c3nc(N)c(C#N)c(C)c32)cc1O,-,.,-,.,.,.,.
O=C(Nc1cc(S(=O)(=O)Nc2ccc(Cl)cc2)ccc1N1CCCCC1)c1ccc(F)cc1Cl,-,-,76,-,-,-,+
c1ccn(-c2ncnc3sc4c(c23)CCCC4)c1,-,-,64.5,-,-,-,+
CCN(CC)CCCN(C(=O)c1ccco1)c1nc(-c2ccc(Cl)cc2)cs1,-,.,-,.,.,.,.
CN1CCc2c(sc3c2C(=O)NC(c2ccccc2)N3)C1 (configuration not stated),-,-,-,-,-,-,.
CCCCOc1ccc(-c2c(C(=O)Nc3ccccc3)c(C)[nH]c(=S)c2C#N)cc1,-,.,73,-,-,-,-
COC(=O)CSc1nc(-c2ccccc2)nc2ccccc12,-,.,68,-,-,-,+
COc1ccc2c(C)cc(SCC(=O)Nc3ncc(Cl)cc3Cl)nc2c1,-,-,68,-,-,-,-
CCOc1ccccc1NC(=O)c1c(Br)cnn1C,-,-,69,-,-,-,-
O=C(N/C(=C\c1ccco1)C(=O)N1CCc2ccccc2C1)c1ccccc1,-,.,-,.,.,.,.
CC(C)(C)n1nnnc1C(c1ccncc1)N(Cc1ccccc1)Cc1ccco1 (configuration not stated),-,-,71,-,-,-,-
SMILES,PGE2 EP2 inh,NPY-Y2 antag,EP2 mod,NPY2 pot ag,NPY-Y1 antag,NPY1 pot ag,EP2 confirm
FC(F)(F)c1nnc(-c2ccccc2)nc1Oc1ccccc1,-,-,-,-,-,-,.
Cc1sc2ncnc(SCc3ccco3)c2c1C,-,-,63.5,-,-,-,+
O=C(NCCCC1CCOC1)c1cc2ccc(F)cc2[nH]1 (configuration not stated),-,.,-,.,.,.,.
NC(=O)Cn1nc2c3ccccc3nc(Cc3ccccc3)n2c1=O,.,.,-,.,.,.,.
COc1ccc(-c2c(C)nn3c(NCC4CCCO4)c(C)c(C)nc23)cc1 (configuration not stated),.,.,-,.,.,.,.
COc1ccc(/C=N/N(C(C)=O)c2nc(-c3ccc(C)cc3)cs2)cc1,-,-,-,-,-,-,.
CCCSc1nc2c(c(=O)[nH]c(=O)n2C)n1C/C=C(/C)Cl,-,.,-,.,.,.,.
COc1cccc2c1C(=O)c1c(O)c3c(c(O)c1C2=O)C[C@@](O)(C(C)=O)C[C@@H]3O[C@H]1C[C@H](N)[C@H](O)[C@H](C)O1,.,-,-,-,-,-,.
O=C(NC1CCCCC1)C(c1ccc(F)cc1)N(Cc1ccco1)C(=O)Cc1ccsc1 (configuration not stated),-,.,-,.,.,.,.
